The source made the active and inactive calls. The calls are words filed in the database; no cut-off is given here.
Experiments:
Dipeptidyl peptidase 1 [1] = molecular target: T1, Dipeptidyl peptidase 1 (Homo sapiens, UniProt P53634); experiment: Binding affinity to cathepsin C in human B721 cells assessed as cellular compound turnover in presence of (S)-2-Amino-pentanoic acid ((S)-3-methanesulfonyl-1-phenethyl-allyl)-amide; assay type: cell-based
Cathepsin K = molecular target: T2, Cathepsin K (Homo sapiens, UniProt P43235); experiment: Inhibition of human recombinant cathepsin K by fluorescence assay
T2 sequence (P43235 whole entry): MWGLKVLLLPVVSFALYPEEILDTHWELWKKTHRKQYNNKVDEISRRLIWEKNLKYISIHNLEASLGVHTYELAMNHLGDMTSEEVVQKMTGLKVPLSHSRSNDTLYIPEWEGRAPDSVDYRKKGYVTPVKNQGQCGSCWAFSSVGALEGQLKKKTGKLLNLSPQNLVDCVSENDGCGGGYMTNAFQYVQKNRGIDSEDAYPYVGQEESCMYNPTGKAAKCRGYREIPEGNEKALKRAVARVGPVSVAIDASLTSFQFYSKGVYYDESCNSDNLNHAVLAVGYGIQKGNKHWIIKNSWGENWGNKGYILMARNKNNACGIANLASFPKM

Cathepsin S = Cathepsin S (Homo sapiens, UniProt P25774); experiment: Inhibition of human recombinant cathepsin S by fluorescence assay
Sequence of Cathepsin S (P25774 whole entry): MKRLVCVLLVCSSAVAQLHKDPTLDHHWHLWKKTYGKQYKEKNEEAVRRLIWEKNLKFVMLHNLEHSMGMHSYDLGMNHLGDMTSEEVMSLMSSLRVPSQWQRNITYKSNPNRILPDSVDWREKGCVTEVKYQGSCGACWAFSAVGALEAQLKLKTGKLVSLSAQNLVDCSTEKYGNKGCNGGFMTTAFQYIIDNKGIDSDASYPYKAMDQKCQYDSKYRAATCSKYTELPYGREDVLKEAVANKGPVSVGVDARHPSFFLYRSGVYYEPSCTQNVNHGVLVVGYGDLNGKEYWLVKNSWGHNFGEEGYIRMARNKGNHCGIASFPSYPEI

Dipeptidyl peptidase 1 [2] = molecular target: T1, Dipeptidyl peptidase 1; experiment: Inhibition of cathepsin C in human B721 cells by FACS assay; assay type: cell-based
Summary of the method: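 B721 EBV-immortalized B cells were washed and resuspended in serum-free, phenol red-free RPMI 1640 at 1 × 10⁶ cells/mL. Cells were pretreated with compound or DMSO (final 10, 3.3, 1.1, 0.37, 0.12, 0 μM) for 30 min at 37 °C, 5% CO2. (H₂N-Abu-Hph)₂-rhodamine (final 2 μM) and propidium iodide (4 μg/mL) were added. Flow cytometry read ex 488/em 530 nm at three time points 15 min apart.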

Dipeptidyl peptidase 1 [3] = molecular target: T1, Dipeptidyl peptidase 1; experiment: Inhibition of human recombinant cathepsin C by fluorescence assay
Summary of the method: (§1)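 Recombinant human enzyme was preincubated with inhibitor for 20 min. Substrate was then added: H-Arg-AMC for cathepsin H, H₂N-Gly-Phe-AMC for cathepsin C. Buffer was 100 mM NaOAc, 1 mM EDTA, 0.01% Brij-35, 5 mM DTT, pH 5.5, 37 °C. AMC release was read by fluorescence, ex 380/em 450 nm. Progress curves were fitted to the Morrison equation, and apparent values were converted to Ki assuming competitive inhibition.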

Pro-cathepsin H = molecular target: T3, Pro-cathepsin H (Homo sapiens, UniProt P09668); experiment: Inhibition of human recombinant cathepsin H by fluorescence assay; summary of the method: as §1
T3 sequence (P09668 whole entry): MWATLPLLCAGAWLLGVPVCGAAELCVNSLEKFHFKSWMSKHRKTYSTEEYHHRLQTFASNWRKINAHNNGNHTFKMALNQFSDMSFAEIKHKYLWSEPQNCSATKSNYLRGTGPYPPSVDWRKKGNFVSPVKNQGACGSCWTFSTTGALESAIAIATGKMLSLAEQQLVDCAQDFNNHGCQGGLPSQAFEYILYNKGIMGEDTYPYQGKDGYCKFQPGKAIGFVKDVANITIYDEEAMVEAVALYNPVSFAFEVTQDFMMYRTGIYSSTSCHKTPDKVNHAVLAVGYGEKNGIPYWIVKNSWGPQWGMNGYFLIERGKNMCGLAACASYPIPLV

Dipeptidyl peptidase 1 [4] = molecular target: T1, Dipeptidyl peptidase 1; experiment: Blockade of conjugation of cathepsin C in human B721 cells to I125-labeled (S)-2-amino-N-((S)-1-(4-hydroxy-3-iodophenylsulfonyl)-5-phenylpent-1-en-3-yl)pentanamide pretreated for 30 mins before addition of I125-labeled (S)-2-amino-N-((S)-1-(4-hydroxy-3-iodophenylsulfonyl)-5-phenylpent-1-en-3-yl)pentanamide by SDS-PAGE; assay type: cell-based
Summary of the method: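 B721 cells at 1 × 10⁶ cells/mL were preincubated with compound or DMSO (final 50, 10, 1, 0.1, 0 μM) for 30 min at 37 °C, 5% CO2. ¹²⁵I-labeled probe was then added at 2 nM for another 30 min at 37 °C. Cells were pelleted, lysed and boiled. Labeled cathepsin C was resolved by SDS–PAGE and quantified by phosphorimaging.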

Cathepsin B = Cathepsin B (Homo sapiens, UniProt P07858); experiment: Inhibition of human recombinant cathepsin B by fluorescence assay
Homo sapiens [5] = species: Homo sapiens; experiment: Selectivity for human recombinant cathepsin C over human recombinant cathepsin B
Homo sapiens [6] = species: Homo sapiens; experiment: Selectivity for human recombinant cathepsin C over human recombinant cathepsin H
Homo sapiens [7] = species: Homo sapiens; experiment: Selectivity for human recombinant cathepsin C over human recombinant cathepsin K
Homo sapiens [8] = species: Homo sapiens; experiment: Selectivity for human recombinant cathepsin C over human recombinant cathepsin S
Homo sapiens [9] = species: Homo sapiens; experiment: Selectivity for human recombinant cathepsin C over human recombinant cathepsin L
[10] = molecular target: Procathepsin L (Homo sapiens) (UniProt P07711); experiment: Inhibition of human recombinant cathepsin L by fluorescence assay
Sequence of Procathepsin L (Homo sapiens) (P07711 114-333 limits assumed): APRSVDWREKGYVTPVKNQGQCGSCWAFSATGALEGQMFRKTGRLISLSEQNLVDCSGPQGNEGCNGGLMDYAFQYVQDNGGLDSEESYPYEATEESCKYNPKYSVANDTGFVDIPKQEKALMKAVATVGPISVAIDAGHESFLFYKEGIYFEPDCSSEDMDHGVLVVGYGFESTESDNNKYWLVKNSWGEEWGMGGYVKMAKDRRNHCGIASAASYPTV

T1 sequence (P53634 25-134 limits assumed): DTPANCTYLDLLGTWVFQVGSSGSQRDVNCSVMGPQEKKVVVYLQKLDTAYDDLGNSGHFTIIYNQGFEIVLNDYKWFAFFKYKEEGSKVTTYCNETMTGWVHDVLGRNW
T1 sequence (P53634 231-394 limits assumed): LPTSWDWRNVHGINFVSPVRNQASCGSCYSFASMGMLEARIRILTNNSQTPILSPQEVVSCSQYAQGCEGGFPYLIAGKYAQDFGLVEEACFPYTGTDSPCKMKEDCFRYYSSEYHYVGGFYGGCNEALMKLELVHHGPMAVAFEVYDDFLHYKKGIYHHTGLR
T1 sequence (P53634 395-463 limits assumed): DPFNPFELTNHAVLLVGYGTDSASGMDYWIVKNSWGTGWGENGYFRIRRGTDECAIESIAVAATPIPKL

| Compound | Activity (Dipeptidyl peptidase 1 [1]) | Ki (Cathepsin K) [nM] | Ki (Cathepsin S) [nM] | IC50 (Dipeptidyl peptidase 1 [2]) [nM] | INH (Dipeptidyl peptidase 1 [3]) [nM] | Ki (Pro-cathepsin H) [nM] | IC50 (Dipeptidyl peptidase 1 [4]) [nM] | Ki (Cathepsin B) [nM] | Activity (Homo sapiens [5]) | Activity (Homo sapiens [6]) | Activity (Homo sapiens [7]) | Activity (Homo sapiens [8]) | Activity (Homo sapiens [9]) | INH [10] [nM] |
| --- | --- | --- | --- | --- | --- | --- | --- | --- | --- | --- | --- | --- | --- | --- |
| O=C1OC2(c3ccc(NC(=O)[C@H](CCc4ccccc4)NC(=O)[C@@H]4CCCN4)cc3Oc3cc(NC(=O)[C@H](CCc4ccccc4)NC(=O)[C@@H]4CCCN4)ccc32)c2ccccc21 | inactive | – | – | – | – | – | – | – | – | – | – | – | – | – |
| CCC[C@H](N)C(=O)N[C@@H](CCc1ccccc1)C(=O)Nc1ccc2c(c1)Oc1cc(NC(=O)[C@H](CCc3ccccc3)NC(=O)[C@@H](N)CCC)ccc1C21OC(=O)c2ccccc21 | inactive | – | – | – | – | – | – | – | – | – | – | – | – | – |
| CC[C@H](N)C(=O)N[C@@H](CCc1ccccc1)C(=O)Nc1ccc2c(c1)Oc1cc(NC(=O)[C@H](CCc3ccccc3)NC(=O)[C@@H](N)CC)ccc1C21OC(=O)c2ccccc21 | inactive | – | – | – | – | – | – | – | – | – | – | – | – | – |
| CC[C@H](N)C(=O)N[C@H](C#N)Cc1ccc(-c2ccccc2)cc1 | – | 18000 | > 100000 | 6100 | 1.5 | 3700 | 10000 | > 100000 | – | – | – | – | – | – |

Second part, the molecule after the results:

| Activity (Dipeptidyl peptidase 1 [1]) | Ki (Cathepsin K) [nM] | Ki (Cathepsin S) [nM] | IC50 (Dipeptidyl peptidase 1 [2]) [nM] | INH (Dipeptidyl peptidase 1 [3]) [nM] | Ki (Pro-cathepsin H) [nM] | IC50 (Dipeptidyl peptidase 1 [4]) [nM] | Ki (Cathepsin B) [nM] | Activity (Homo sapiens [5]) | Activity (Homo sapiens [6]) | Activity (Homo sapiens [7]) | Activity (Homo sapiens [8]) | Activity (Homo sapiens [9]) | INH [10] [nM] | Compound |
| --- | --- | --- | --- | --- | --- | --- | --- | --- | --- | --- | --- | --- | --- | --- |
| – | 1.2 | < 0.1 | 2600 | 1800 | 1400 | 4000 | 64 | – | – | – | – | – | – | CC(C)C[C@H](NC(=O)N1CCOCC1)C(=O)N[C@H](/C=C/S(=O)(=O)c1ccccc1)CCc1ccccc1 |
| – | 120 | 5.5 | 70 | 0.2 | 137 | 100 | 1100 | 75 | 75 | 75 | 75 | 75 | 20 | CCC[C@H](N)C(=O)N[C@H](/C=C/S(=O)(=O)c1ccccc1)CCc1ccccc1 |

From ChEMBL document CHEMBL1140981, “Substrate optimization for monitoring cathepsin C activity in live cells” (Bioorg Med Chem, 2009)
